Consider 2 compounds from ChEMBL document CHEMBL4033788, “Novel Ligustrazine-Based Analogs of Piperlongumine Potently Suppress Proliferation and Metastasis of Colorectal Cancer Cells in Vitro and in Vivo” (J Med Chem, 2018).

By IC50 is commonly meant the midpoint of a concentration-inhibition curve. For orientation: solubility means the concentration that dissolves in the medium under given conditions. As a reminder, the half-life is how long it takes for the measured level to halve. Higher therefore signals slow loss.

≈ marks a conversion by molar mass, not a printed value. Calls of active or inactive are those of the source. The rule behind the calls is not given here.

Data set [1] in a line: Induction of ROS accumulation in human CCD-841 cells at 10 uM after 3 hrs by DCFH-DA staining-based fluorescence microscopic analysis. It counts as cell-based. The note with it: ccd-841, 3 h. In short, it runs like this: (§1)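 HCT-116 or CCD-841 cells treated at 10 μM for 3 h, stained with DCFH-DA, and imaged by fluorescence microscopy for green-fluorescent cells.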
Data set [2] deals with Mus musculus. Nature of the data set: Toxicity in BALB/c nude mouse assessed as reduction in body weight at 2.5 to 5 mg/kg, ip administered for 21 consecutive days. It counts as organism-based. The note with it: in vivo. The gist of the method: (§2)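 Male BALB/c nude mice (3−5 weeks) inoculated sc with 1 × 10^7 HCT-116 cells; at tumour volume about 75 mm3 randomized (n = 8 per group) and dosed ip daily at 2.5 or 5 mg/kg for 21 consecutive days. Body weights monitored; liver, kidney, lung and heart inspected for size and morphology at sacrifice.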

For the next data set, the system named is HCT-8. The experiment in a line: Antiproliferative activity against human HCT8 cells after 72 hrs by MTT assay. It counts as functional, cell-based. The conditions noted are these: HCT-8, 72 h. In short, it runs like this:
(§3)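 Cells grown in RPMI 1640 with 10% FBS in 96-well plates overnight, then exposed to test agents in triplicate for 72 h. MTT (5 mg/mL stock) added for the last 4 h, formazan dissolved in DMSO, absorbance read at 570 nm. Inhibition = (1 − OD treated/OD control) × 100%.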
A general note: Tetrazolium assays rely on reduction of a dye to a coloured formazan, in cell work by metabolically active cells.

Data set [3] is described as follows: Antiproliferative activity against human CCD-841 cells after 72 hrs by MTT assay. It counts as cell-based. The note with it: CCD-841, 72 h. The gist of the method: as §3
The test system of data set [4] is U-87 MG. Nature of the data set: Antiproliferative activity against human U87MG cells after 72 hrs by MTT assay. It counts as functional, cell-based, U-87MG ATCC. In short, it runs like this: as §3
The test system of data set [5] is HCT-116. The experiment in a line: Induction of ROS accumulation in human HCT116 cells at 10 uM after 3 hrs by DCFH-DA staining-based fluorescence microscopic analysis. It counts as functional, cell-based. The gist of the method: as §1
For the next data set, the system named is SW-620. Nature of the data set: Antiproliferative activity against human SW620 cells after 72 hrs by MTT assay. The conditions noted are these: SW-620, 72 h. It counts as functional, cell-based. The gist of the method: as §3
The nature of data set [6]: Solubility of compound in phosphate buffer at pH 7.4 after 8 hrs by HPLC analysis. It counts as physicochemical. The gist of the method:
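Compound was shaken in 50 mM phosphate buffer (pH 7.4) at 20 °C, centrifuged, and the supernatant analysed by HPLC. Conditions were a C18 column, acetonitrile–water 60/40 (v/v) at 1.0 mL/min, with detection at 254 nm. Run in triplicate.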

Data set [7] deals with HCT-116. The experiment in a line: Induction of ROS accumulation in human HCT116 cells up to 3 hrs in presence of GSH by DCFH-DA staining-based fluorescence spectrometric analysis. It counts as functional, cell-based.
Data set [8] in a line: Stability of compound in human HCT116 cells at 1 uM after 4 hrs by LC-MS/MS analysis. It counts as ADME, cell-based. The note with it: hct-116, 4 h.
The test system of data set [9] is Mus musculus. Nature of the data set: Toxicity in BALB/c nude mouse xenografted with human HCT116 cells assessed as loss of body weight at 4 mg/kg, ip administered thrice a week for 6 consecutive weeks. It counts as organism-based. The conditions noted are these: in vivo. In short, it runs like this:
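Lung metastasis model: HCT-116 cells in serum-free medium injected into tail vein of BALB/c nude mice, then randomized and given vehicle or compound ip (1, 2 or 4 mg/kg) three times a week. Body weight recorded weekly, survival monitored (n = 6); mice sacrificed after 40 days and lungs examined by H&E histology.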

In data set [10] the test system is HCT-116. Nature of the data set: Antitumor activity against human HCT116 cells xenografted in BALB/c nude mouse assessed as tumor growth inhibition at 5 mg/kg, ip administered daily for 21 consecutive days relative to control. It counts as functional. The note with it: HCT-116, ip, read-out: TGI. In short, it runs like this:
(§4)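 Male BALB/c nude mice, 3–5 weeks old, inoculated subcutaneously with 1 × 10^7 HCT-116 cells. At about 75 mm³ tumor volume, randomized (n = 8/group) and dosed intraperitoneally daily. Volume by caliper as d² × D/2. At the end, tumors excised and weighed; inhibition = (Wcontrol − Wtreated)/Wcontrol × 100%.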
In general terms: Xenograft models place foreign cells or tissue in a host animal.

Data set [11] is described as follows: Half life in Sprague-Dawley rat at 20 mg/kg, iv after 4 hrs by LC-MS/MS analysis. It counts as ADME, organism-based. The note with it: in vivo.
Data set [12] has as its system HCT-116. Nature of the data set: Cytotoxicity against human HCT116 cells at 2 to 50 nM after 24 to 48 hrs in presence of TGF-beta1 by MTT assay. It counts as cell-based. The note with it: hct-116, 0.05 µM. In short, it runs like this: (§5)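 HCT-116 cells exposed to TGF-β1 (10 ng/mL) alone or combined with test agent at 2, 10 or 50 nM for 24, 48 or 72 h. Viability read by MTT (formazan in DMSO, 570 nm).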

Data set [13] concerns HCT-116. Nature of the data set: Antiproliferative activity against human HCT116 cells after 72 hrs by MTT assay. It counts as functional, cell-based. The note with it: HCT-116, 72 h. In short, it runs like this: as §3
In data set [14] the test system is HCT-116. The experiment in a line: Cytotoxicity against human HCT116 cells assessed as reduction in cell viability at 50 nM after 72 hrs by MTT assay. The note with it: hct-116, 72 h, 0.05 µM. It counts as cell-based. The gist of the method: as §5
In data set [15] the test system is Mus musculus. The experiment in a line: Acute toxicity in ICR mouse assessed as mortality at 400 mg/kg, ip administered for 14 days. It counts as organism-based. The note with it: in vivo, 336 h.
In data set [16] the test system is HCT-116. The experiment in a line: Inhibition of TGF-beta1-induced increase in expression levels of MMP-9 protein in human HCT116 cells after 48 hrs by Western blot analysis. It counts as functional, cell-based. The gist of the method:
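HCT-116 cells treated with or without TGF-β1 (10 ng/mL) for 48 h, with or without test agent. Lysates (20 μg/lane) run on 7.5% SDS-PAGE and transferred to PVDF. Probed for p-Akt (Ser473), Akt, p-GSK-3β (S9), GSK-3β, E-cadherin, MMP-9 and β-actin, detected by ECL. Densitometry relative to β-actin or total protein. Three independent experiments.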
On the technique in general: In western blotting, separated proteins are transferred to a membrane and probed.

The test system of another data set is K562. The experiment in a line: Antiproliferative activity against human K562 cells after 72 hrs by MTT assay. It counts as functional, cell-based. The note with it: K562, 72 h. The gist of the method:
as §3

The subject of the next data set is HT-29. Nature of the data set: Antiproliferative activity against human HT-29 cells after 72 hrs by MTT assay. The note with it: HT-29, 72 h. It counts as functional, cell-based. In short, it runs like this: as §3
The subject of data set [17] is HCT-116. The experiment in a line: Antitumor activity against human HCT116 cells xenografted in BALB/c nude mouse assessed as reduction in tumor size at 2.5 to 5 mg/kg, ip administered daily for 21 consecutive days. It counts as functional, organism-based. In short, it runs like this: as §4
The test system of data set [18] is Mus musculus. Nature of the data set: Toxicity in BALB/c nude mouse xenografted with human HCT116 cells assessed as abnormality in lung at 2.5 to 5 mg/kg, ip administered for 21 consecutive days. The conditions noted are these: in vivo. It counts as organism-based. In short, it runs like this:
as §2

For data set [19], the system named is HCT-116. Nature of the data set: Antiproliferative activity against human HCT116 cells at 8 uM pretreated with GSH for 1 hr measured after 72 hrs by MTT assay. It counts as functional, cell-based. The gist of the method: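 HCT-116 cells pretreated with or without GSH (10 mM) for 1 h, washed, then treated for 72 h. Viability measured by MTT and inhibitory rates calculated. Mean ± SD of three independent experiments.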

For data set [20], the system named is HCT-116. The experiment in a line: Inhibition of TGF-beta1-induced increase in expression levels of vimentin protein in human HCT116 cells at 50 nM after 48 hrs by Western blot analysis. It counts as functional, cell-based. The gist of the method: (§6)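 HCT-116 cells (1 × 10^6/well, plated overnight) were exposed to TGF-β1 (10 ng/mL) for 48 h, with or without test compound; vehicle was 0.1% DMSO. Lysates (20 μg/lane) were run on 7.5% SDS-PAGE and blotted to PVDF, with primary antibody overnight at 4 °C and HRP/ECL detection. Band densities were normalised to β-actin across three independent experiments.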

For data set [21], the system named is U-87 MG. The experiment in a line: Antiproliferative activity against human U87MG cells after 72 hrs in presence of ligustrazine by MTT assay. It counts as functional, cell-based, U-87MG ATCC. In short, it runs like this: as §3
Data set [22] relates to HCT-116. Nature of the data set: Inhibition of TGF-beta1-induced increase in expression levels of twist protein in human HCT116 cells at 50 nM after 48 hrs by Western blot analysis. It counts as functional, cell-based. In short, it runs like this: as §6

As to `Cc1nc(C)c(/C=C/C(=O)N2CCC=C(Cl)C2=O)nc1C`, the Activity result is listed as “Toxic” in data set [1]; “Non-Toxic” in the data set with Mus musculus [2]; “Non-Toxic” in the data set on Mus musculus [9]; “Non-Toxic” in the data set on HCT-116 [12]; “Toxic” in the data set on HCT-116 [14]; “Toxic” in the data set with Mus musculus [15]. Also, the Activity result in the data set with Mus musculus [18] is “Non-Toxic”. Moreover, the IC50 in the data set with HCT-8 came to 1.21 µM; in [3], 51.6 µM; with U-87 MG [4], 3.43 µM; in the data set on SW-620, 0.87 µM; with HCT-116 [13], 0.3 µM; with K562, 0.25 µM. Moreover, the midpoint of inhibition in the data set with HT-29, the IC50, lay at 0.54 µM. In addition, the result in the data set on HCT-116 [5] and with HCT-116 [17] was Active. In addition, the solubility at 8 h in data set [6] amounted to 74.6 µg/mL (≈ 244 µM). Further, the outcome in the data set with HCT-116 [7] was inactive. Also, in data set [8], the Stability entry is listed as “Stable”. For the same compound, the inhibition in vivo at 5 mg/kg in the data set with HCT-116 [10] was 71.4%. For the same compound, the half-life in data set [11] is 2.17 h. Moreover, in the data set with HCT-116 [16], the inhibition entry is “Dose-dependent effect”.

Regarding `COc1cc(/C=C/C(=O)N2CCC=CC2=O)cc(OC)c1OC` [PIPLARTINE], the figures for the Activity entry (in [1]; in the data set on Mus musculus [9]; with HCT-116 [12]) were “Toxic”, “Non-Toxic” and “Non-Toxic”, respectively. Further, the 50% inhibitory concentration (IC50) was 4.1 µM in the data set with HCT-8; 44.3 µM in data set [3]; 17.3 µM with U-87 MG [4]; 4.62 µM with SW-620; 8.13 µM with HCT-116 [13]; 5.05 µM with K562. The half-maximal inhibitory concentration (IC50) in the data set with HT-29 was determined as 2.65 µM; with U-87 MG [21], 16.1 µM. Further, the outcome in the data set on HCT-116 [5] was Active. This compound displayed a solubility at 8 h in [6] of 0.32 µg/mL (≈ 1.01 µM). Moreover, in the data set on HCT-116 [19], the outcome was inactive. For the same compound, the inhibition in vivo at 5 mg/kg in the data set on HCT-116 [10] was 60.6%. In [11], this compound gave a half-life of 2.87 h. Further, the inhibition result in the data set on HCT-116 [20] and with HCT-116 [22] was “Active” throughout.
